Source: paper PMC6718129 (Drug Design, Development and Therapy, 2019)

Assays:
[1] = system: phosphorylated Rb protein in A-549 cell line; experiment: Rb phosphorylation by quantitative immunofluorescence; assay type: cell-based, human; settings: A-549, dose-response
How it was run: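 A-549 cells were treated with vehicle or test compound (less than 100 µM down to 50 nM) for 24 or 48 hr. Nuclear phospho-Rb was measured by immunofluorescence, and total DNA content per cell gave the cell-cycle phase. Automated image analysis quantified P-Rb changes as dose–response curves, from which IC50 values were taken.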

A-549 cell line = experiment: Cell cycle distribution by total DNA content; assay type: cell-based, human; settings: A-549, 24 and 48 hrs
How it was run: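 A-549 cells treated 24 or 48 hr over a range from below 100 µM down to 50 nM, alongside a reference drug. Total DNA content per cell was quantified to assign cell cycle phase, together with immunofluorescent imaging of nuclear phosphorylated Rb. Automated image analysis quantified changes, and IC50 values were taken from dose–response curves.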

In the case of `CCN(CC)CCNC(=O)c1c(C)[nH]c(/C=C2\C(=O)Nc3ccc(F)cc32)c1C` [Sunitinib], the “levels of phosphorylated Rb protein (immunofluorescence)” value [1] is reported as “substantially reduced the extent of phosphorylated Rb protein in a dose-dependent fashion” and the Cell cycle influences (A-549 cell line) is reported as “increase in the percentage of cells in the S or G2/M phases of the cell cycle, with a concomitant reduction in the G1 phase”.
